{"source": "paper PMC4714678", "about": "(Cancer Science, 2015)", "key": {"[1]": {"system": "cancer cells (BGC‐823, PG and HT‐29)", "assay": "Fluorescence visualization for entry of peptides", "assay_type": "cell-based, human", "conditions": "BGC‐823, PG and HT‐29 cells, 25 μg/mL FITC‐conjugated peptide, 3 h, fixed, DAPI", "summary_of_the_method": "(§1)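 Test peptide FITC-conjugated, or FITC-TAT cell-penetrating peptide, each at 25 μg/mL, applied for 3 h. HUVEC were isolated in-house. BGC-823, PG and HT-29 were grown in RPMI-1640 with 10% FBS at 37°C in 5% CO2. Cells were then fixed in 4% paraformaldehyde, permeabilized with 0.1% NP-40 in PBS, nuclei stained with DAPI (5 ng/mL), washed three times in PBS, and imaged by confocal microscopy.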"}, "HUVEC": {"system": "HUVEC", "assay": "Fluorescence visualization for entry of peptides", "assay_type": "cell-based, human", "conditions": "25 μg/mL FITC‐conjugated peptide, 3 h, fixed, DAPI", "summary_of_the_method": "as §1"}, "[2]": {"conditions": "previous studies; cited from earlier work"}, "[3]": {"system": "subintestinal vein vessels (SIV) of zebrafish", "assay": "Transgenic zebrafish embryo angiogenesis assay", "assay_type": "in vivo", "conditions": "doses of the angiogenesis test"}, "[4]": {"assay": "Pre‐clinical toxicology study", "assay_type": "in vivo, mouse, rat and monkey"}}, "note": "No end group written: not given here.", "data": [{"compound": "N=C(N)NCCC[C@H](NC(=O)CNC(=S)Nc1ccc2c(c1)C(=O)OC21c2ccc(O)cc2Oc2cc(O)ccc21)C(=O)N[C@@H](CCCCN)C(=O)N[C@@H](CCCCN)C(=O)N[C@@H](CCCNC(=N)N)C(=O)N[C@@H](CCCNC(=N)N)C(=O)N[C@@H](CCC(N)=O)C(=O)N[C@@H](CCCNC(=N)N)C(=O)N[C@@H](CCCNC(=N)N)C(=O)N[C@@H](CCCNC(=N)N)C(=O)NCC(=O)N[C@@H](Cc1ccc(O)cc1)C(=O)O", "note": "[FITC‐labeled TAT peptide]", "values": [{"measurement": "entry into cells (confocal fluorescence)", "setting": "[1]", "result": "entered"}, {"measurement": "entry into cells (confocal fluorescence)", "setting": "HUVEC", "result": "entered"}]}, {"compound": "ADSGEGDFLAEGGGVR [FpA]", "values": [{"measurement": "anti‐angiogenesis activity of synthetic peptide", "setting": "[2]", "result": "inactive"}]}, {"compound": "ADSGEGDFLAEGGGVRGPRVVERH [alphastatin]", "values": [{"measurement": "anti‐angiogenesis activity of synthetic peptide", "setting": "[2]", "result": "showed anti‐angiogenesis activity"}]}, {"compound": "DSGEGDFLAEGGGVR [fibrinostatin]", "values": [{"measurement": "toxicity to zebrafish", "setting": "[3]", "result": "no tocixity"}, {"measurement": "side effects in toxicology study", "setting": "[4]; pre‐clinical animal models, GLP standards, data not shown", "result": "no observable side effects"}, {"measurement": "margin of safety", "setting": "[4]; single‐dose acute toxicity testing and repeated‐dose chronic toxicity study in the mouse, rat and monkey", "result": "wide margin of safety"}]}]}
